From ChEMBL document CHEMBL4330152, “α-Carbonic anhydrases are strongly activated by spinaceamine derivatives” (Bioorg Med Chem, 2019)

Key:
[1] = target: Carbonic anhydrase 2 (Homo sapiens) (UniProt P00918); assay: Activation of human CA-2 incubated for 15 mins prior to testing by stopped flow CO2 hydrase assay
Outline: (§1)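 Stopped-flow CO2 hydration at 25 °C, 10 mM Hepes pH 7.5 with 0.1 M NaClO4, phenol red 0.2 mM read at 557 nm over 10 s. CO2 1.7–17 mM. Activators (0.1 mM stocks in water) diluted in buffer down to 1 nM and preincubated 15 min with enzyme. Initial rates from ≥6 traces of first 5–10% of reaction, uncatalysed rate subtracted. Activation constants from competitive steady-state equation.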

[2] = target: Carbonic anhydrase 4 (Homo sapiens) (UniProt P22748); assay: Activation of human CA-4 incubated for 15 mins prior to testing by stopped flow CO2 hydrase assay; outline: as §1
Chain of Carbonic anhydrase 4 (Homo sapiens) (P22748 whole entry): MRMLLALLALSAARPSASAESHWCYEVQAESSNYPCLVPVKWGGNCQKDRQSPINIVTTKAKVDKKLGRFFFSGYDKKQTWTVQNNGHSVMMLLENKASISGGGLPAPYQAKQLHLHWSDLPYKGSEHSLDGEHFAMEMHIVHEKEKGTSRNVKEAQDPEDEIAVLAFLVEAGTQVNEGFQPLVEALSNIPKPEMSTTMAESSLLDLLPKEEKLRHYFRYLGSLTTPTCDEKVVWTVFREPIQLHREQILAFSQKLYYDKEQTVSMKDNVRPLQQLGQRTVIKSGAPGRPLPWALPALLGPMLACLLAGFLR

[3] = target: Carbonic anhydrase 7 (Homo sapiens) (UniProt P43166); assay: Activation of human CA-7 incubated for 15 mins prior to testing by stopped flow CO2 hydrase assay
[4] = target: Carbonic anhydrase 1 (Homo sapiens) (UniProt P00915); assay: Activation of human CA-1 incubated for 15 mins prior to testing by stopped flow CO2 hydrase assay; outline: as §1
Chain of Carbonic anhydrase 1 (Homo sapiens) (P00915 2-261 limits assumed): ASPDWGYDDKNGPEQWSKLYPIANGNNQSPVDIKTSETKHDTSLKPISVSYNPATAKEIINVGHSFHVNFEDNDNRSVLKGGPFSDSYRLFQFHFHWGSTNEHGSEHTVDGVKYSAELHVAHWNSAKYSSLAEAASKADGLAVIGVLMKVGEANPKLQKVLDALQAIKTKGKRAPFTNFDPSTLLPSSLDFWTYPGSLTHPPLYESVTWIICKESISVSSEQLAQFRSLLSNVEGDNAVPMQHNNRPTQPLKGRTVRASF

Row | Compound | KA [1] [µM] | KA [2] [µM] | KA [3] [µM] | KA [4] [µM]
1 | Oc1ccccc1C1NCCc2nc[nH]c21 (stereo not drawn) | 1.62 | 3.59 | 0.11 | 2.52
2 | NCCc1c[nH]cn1 |  | 4.03 | 37.6 | 
3 | N#Cc1ccc(C2NCCc3nc[nH]c32)cc1 (stereo not drawn) | 7.25 | 5.8 | 4.26 | 4.89
4 | COc1ccc(C2NCCc3[nH]cnc32)cc1 (stereo not drawn) | 7.31 | 6.37 | 0.73 | 6.01
5 | Brc1ccccc1C1NCCc2nc[nH]c21 (stereo not drawn) | 2.8 | 4.05 | 0.082 | 4.3
6 | CN(C)c1ccc(C2NCCc3nc[nH]c32)cc1 (stereo not drawn) | 7.44 | 3.14 | 0.59 | 3.45
7 | Cc1ccc(Br)cc1C1NCCc2nc[nH]c21 (stereo not drawn) | 15.5 | 4.42 | 0.38 | 12.7
8 | Cc1ccc(C2NCCc3nc[nH]c32)cc1 (stereo not drawn) | 17.2 | 7.06 | 1.03 | 6.27
9 | COc1ccc(C2NCCc3nc[nH]c32)cc1OC (stereo not drawn) | 0.71 | 6.17 | 0.26 | 3.76
10 | c1ccc(C2NCCc3[nH]cnc32)cc1 (stereo not drawn) | 16.3 | 63.8 | 2.69 | 8.12
11 | COc1cc(C2NCCc3nc[nH]c32)cc(OC)c1OC (stereo not drawn) | 3.26 | 2.84 | 0.093 | 9.28
12 | Oc1ccc(Br)cc1C1NCCc2nc[nH]c21 (stereo not drawn) | 1.03 | 10.9 | 0.12 | 4.9
13 | Clc1ccc(C2NCCc3[nH]cnc32)cc1 (stereo not drawn) | 8.49 | 50.1 | 0.84 | 17.6
14 | Fc1cc(F)c(F)c(C2NCCc3nc[nH]c32)c1F (stereo not drawn) | 0.6 | 0.52 | 0.11 | 9.92
15 | c1coc(C2NCCc3nc[nH]c32)c1 (stereo not drawn) | 5.12 | 2.4 | 0.095 | 21.5
